Experiments:
[1] = Antiproliferative activity against human OVCAR4 cells incubated for 48 hrs by sulforhodamine B assay; assay type: functional; conditions: OVCAR-4, 48 h
Procedure, shortened: (§1)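 Run externally by the US National Cancer Institute as part of its 60 human cancer cell line cytotoxicity screen (NCI-60).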

[2] = Antiproliferative activity against human OVCAR5 cells incubated for 48 hrs by sulforhodamine B assay; assay type: functional; conditions: OVCAR-5, 48 h; procedure, shortened: as §1
[3] = test system: A498; experiment: Antiproliferative activity against human A498 cells incubated for 48 hrs by sulforhodamine B assay; assay type: functional; conditions: A498, 48 h; procedure, shortened: as §1
[4] = test system: ACHN; experiment: Antiproliferative activity against human ACHN cells incubated for 48 hrs by sulforhodamine B assay; assay type: functional; procedure, shortened: as §1
[5] = Antiproliferative activity against human Caki1 cells incubated for 48 hrs by sulforhodamine B assay; assay type: functional; conditions: CAKI-1, 48 h; procedure, shortened: as §1
[6] = Antiproliferative activity against human UO31 cells incubated for 48 hrs by sulforhodamine B assay; assay type: functional; conditions: UO-31, 48 h
[7] = Antiproliferative activity against human PC3 cells incubated for 48 hrs by sulforhodamine B assay; assay type: functional; conditions: PC-3, 48 h; procedure, shortened: as §1
[8] = Antiproliferative activity against human DU145 cells incubated for 48 hrs by sulforhodamine B assay; assay type: functional; conditions: DU-145, 48 h; procedure, shortened: as §1
[9] = test system: MCF7; experiment: Antiproliferative activity against human MCF7 cells incubated for 48 hrs by sulforhodamine B assay; assay type: functional; conditions: MCF7, 48 h; procedure, shortened: as §1
[10] = test system: MDA-MB-231; experiment: Antiproliferative activity against human MDA-MB-231 cells incubated for 48 hrs by sulforhodamine B assay; assay type: functional; conditions: MDA-MB-231, 48 h; procedure, shortened: as §1
[11] = Antiproliferative activity against human Hs 578T cells incubated for 48 hrs by sulforhodamine B assay; assay type: functional
[12] = test system: T47D; experiment: Antiproliferative activity against human T47D cells incubated for 48 hrs by sulforhodamine B assay; assay type: functional; procedure, shortened: as §1
[13] = Antitumor activity against human Bel7404 cells xenografted in BALB/c nude mouse assessed as reduction in tumor volume at 30 mg/kg, po qd for 14 consecutive days relative to control; assay type: functional, BEL-7404; set-up: scale not given: the % may be the effect or the level left
Procedure, shortened: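 Male BALB/c nude mice carried implanted BEL-7404 tumours and were randomized once tumours reached 100–300 mm³ (about 12 days); there were 6 per treated group and 8 controls. Drug in 5% polysorbate 80/water was given orally once daily for 14 days from day 13. Tumour volume (1/2·a·b·b) and body weight were tracked, with sacrifice on day 29. The read-out was relative tumour volume versus vehicle, reported as mean SE.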

[14] = Half life in rat liver microsomes; assay type: ADME
[15] = Cytotoxicity against human Bel7404 cells after 72 hrs by MTT assay; assay type: functional, cell-based; conditions: BEL-7404, 72 h
Procedure, shortened: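 Log-phase cells at 40,000–50,000 cells/mL in DMEM with 10% FBS and antibiotics were seeded and cultured overnight at 37 °C, 5% CO₂. Compounds were diluted in DMSO/PBS from 10^-4 to 10^-9 M and applied for 72 h. MTT (5 mg/mL stock) was then added for 4 h and absorbance read at 570 nm. IC50 came from nonlinear regression on triplicate wells, averaged.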

[16] = target: Phosphatidylinositol 4,5-bisphosphate 3-kinase catalytic subunit alpha isoform (Homo sapiens, UniProt P42336); experiment: Inhibition of PI3K-alpha (unknown origin) using PIP2 as substrate incubated for 1 hr by Kinase-Glo luminescent kinase assay
[17] = target: Phosphatidylinositol 4,5-bisphosphate 3-kinase catalytic subunit gamma isoform (Homo sapiens, UniProt P48736); experiment: Inhibition of PI3K-gamma (unknown origin) after 40 mins by ADP-Glo luminescent kinase assay
Procedure, shortened: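 Final enzyme was PI3Kβ 4.8 nM and PI3Kγ 7.6 nM. ADP-Glo reagent stopped the reaction (40 min), then detection reagent was added (60 min) and luminescence read. Percent inhibition was derived from RLU.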

[18] = Antiproliferative activity against human HL-60(TB) cells incubated for 48 hrs by sulforhodamine B assay; assay type: functional; conditions: HL-60, 48 h
[19] = test system: SR; experiment: Antiproliferative activity against human SR cells incubated for 48 hrs by sulforhodamine B assay; assay type: functional; procedure, shortened: as §1
[20] = Antiproliferative activity against human HOP62 cells incubated for 48 hrs by sulforhodamine B assay; assay type: functional; conditions: HOP-62, 48 h; procedure, shortened: as §1
[21] = Antiproliferative activity against human HOP92 cells incubated for 48 hrs by sulforhodamine B assay; assay type: functional; conditions: HOP-92, 48 h
[22] = test system: NCI-H322M; experiment: Antiproliferative activity against human NCI-H322M cells incubated for 48 hrs by sulforhodamine B assay; assay type: functional; procedure, shortened: as §1
[23] = test system: NCI-H460; experiment: Antiproliferative activity against human NCI-H460 cells incubated for 48 hrs by sulforhodamine B assay; assay type: functional; conditions: NCI-H460, 48 h; procedure, shortened: as §1
[24] = Antiproliferative activity against human SW620 cells incubated for 48 hrs by sulforhodamine B assay; assay type: functional; conditions: SW-620, 48 h; procedure, shortened: as §1
[25] = Antiproliferative activity against human SF268 cells incubated for 48 hrs by sulforhodamine B assay; assay type: functional; conditions: SF-268, 48 h; procedure, shortened: as §1
[26] = Antiproliferative activity against human SF539 cells incubated for 48 hrs by sulforhodamine B assay; assay type: functional; conditions: SF-539, 48 h; procedure, shortened: as §1
[27] = Antiproliferative activity against human SNB19 cells incubated for 48 hrs by sulforhodamine B assay; assay type: functional; conditions: SNB-19, 48 h; procedure, shortened: as §1
[28] = test system: Malme-3M; experiment: Antiproliferative activity against human MALME-3M cells incubated for 48 hrs by sulforhodamine B assay; assay type: functional; procedure, shortened: as §1
[29] = test system: M14; experiment: Antiproliferative activity against human M14 cells incubated for 48 hrs by sulforhodamine B assay; assay type: functional; conditions: M14, 48 h; procedure, shortened: as §1
[30] = test system: SK-MEL-5; experiment: Antiproliferative activity against human SK-MEL-5 cells incubated for 48 hrs by sulforhodamine B assay; assay type: functional; conditions: SK-MEL-5, 48 h; procedure, shortened: as §1
[31] = read-out: pLC50 (the source's name) (converted)

Sequence of Phosphatidylinositol 4,5-bisphosphate 3-kinase catalytic subunit gamma isoform (P48736 whole entry, canonical isoform): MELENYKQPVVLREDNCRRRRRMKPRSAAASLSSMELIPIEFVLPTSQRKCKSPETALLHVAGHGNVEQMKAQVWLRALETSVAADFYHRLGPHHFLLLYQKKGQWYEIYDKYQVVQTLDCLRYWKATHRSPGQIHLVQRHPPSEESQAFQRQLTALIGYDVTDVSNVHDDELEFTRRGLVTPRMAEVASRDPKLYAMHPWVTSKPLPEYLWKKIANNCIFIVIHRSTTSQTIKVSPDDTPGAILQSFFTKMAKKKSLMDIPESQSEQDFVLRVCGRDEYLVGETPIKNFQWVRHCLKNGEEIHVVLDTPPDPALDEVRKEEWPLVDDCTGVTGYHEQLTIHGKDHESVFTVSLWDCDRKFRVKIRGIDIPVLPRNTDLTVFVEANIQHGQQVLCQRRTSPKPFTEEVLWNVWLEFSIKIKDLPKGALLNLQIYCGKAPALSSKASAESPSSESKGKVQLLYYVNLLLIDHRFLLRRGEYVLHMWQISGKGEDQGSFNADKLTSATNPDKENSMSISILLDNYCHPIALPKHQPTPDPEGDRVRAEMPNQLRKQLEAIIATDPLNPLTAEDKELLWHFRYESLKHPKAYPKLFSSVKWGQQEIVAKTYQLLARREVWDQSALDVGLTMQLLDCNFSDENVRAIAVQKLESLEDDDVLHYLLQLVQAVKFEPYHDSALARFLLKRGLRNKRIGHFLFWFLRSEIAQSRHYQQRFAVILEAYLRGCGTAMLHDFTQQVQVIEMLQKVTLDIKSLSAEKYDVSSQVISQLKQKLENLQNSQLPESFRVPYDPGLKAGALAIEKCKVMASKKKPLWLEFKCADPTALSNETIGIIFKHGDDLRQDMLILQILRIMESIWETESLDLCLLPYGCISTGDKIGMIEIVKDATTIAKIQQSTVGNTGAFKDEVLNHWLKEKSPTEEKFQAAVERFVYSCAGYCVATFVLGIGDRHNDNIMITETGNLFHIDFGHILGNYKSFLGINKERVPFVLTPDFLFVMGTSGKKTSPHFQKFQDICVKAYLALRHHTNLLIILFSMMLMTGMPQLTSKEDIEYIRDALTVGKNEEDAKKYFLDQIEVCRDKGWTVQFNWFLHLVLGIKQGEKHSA
Sequence of Phosphatidylinositol 4,5-bisphosphate 3-kinase catalytic subunit alpha isoform (P42336 whole entry, canonical isoform): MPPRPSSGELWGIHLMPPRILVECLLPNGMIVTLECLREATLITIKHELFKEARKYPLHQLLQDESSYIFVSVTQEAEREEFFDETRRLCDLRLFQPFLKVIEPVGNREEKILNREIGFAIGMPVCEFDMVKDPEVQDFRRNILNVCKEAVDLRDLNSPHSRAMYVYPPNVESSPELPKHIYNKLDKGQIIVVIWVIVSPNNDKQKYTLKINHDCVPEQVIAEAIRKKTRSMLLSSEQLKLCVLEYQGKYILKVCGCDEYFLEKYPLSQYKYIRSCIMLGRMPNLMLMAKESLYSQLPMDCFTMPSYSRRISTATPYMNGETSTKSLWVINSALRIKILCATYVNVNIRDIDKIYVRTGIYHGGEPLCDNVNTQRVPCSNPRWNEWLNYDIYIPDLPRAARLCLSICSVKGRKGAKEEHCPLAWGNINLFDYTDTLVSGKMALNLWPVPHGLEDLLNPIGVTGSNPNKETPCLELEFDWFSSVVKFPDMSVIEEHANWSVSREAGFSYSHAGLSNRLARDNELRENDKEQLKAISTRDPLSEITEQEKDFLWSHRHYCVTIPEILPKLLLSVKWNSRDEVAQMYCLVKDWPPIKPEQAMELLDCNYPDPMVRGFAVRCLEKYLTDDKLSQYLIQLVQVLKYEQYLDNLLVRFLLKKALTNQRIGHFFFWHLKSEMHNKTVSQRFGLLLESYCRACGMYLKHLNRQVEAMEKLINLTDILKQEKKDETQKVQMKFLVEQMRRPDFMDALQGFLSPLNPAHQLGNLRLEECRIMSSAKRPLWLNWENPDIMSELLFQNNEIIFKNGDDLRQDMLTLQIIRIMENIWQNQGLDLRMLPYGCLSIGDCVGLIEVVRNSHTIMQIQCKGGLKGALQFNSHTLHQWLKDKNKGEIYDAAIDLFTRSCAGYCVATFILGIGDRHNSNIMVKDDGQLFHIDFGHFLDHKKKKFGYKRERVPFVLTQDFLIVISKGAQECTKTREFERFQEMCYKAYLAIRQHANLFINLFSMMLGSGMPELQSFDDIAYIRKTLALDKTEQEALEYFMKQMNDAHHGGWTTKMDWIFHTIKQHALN

COc1ncc(-c2ccc3nccc(C#CCN4CCN(S(C)(=O)=O)CC4)c3c2)cc1NS(=O)(=O)c1ccc(F)cc1F
GI50 [1]: 257 nM | CC50 [1, 31]: 46800 nM | TGI ([1]; read-out: pTGI (converted)): 11500 nM | GI50 [2]: 37.1 nM | CC50 [2, 31]: 60300 nM | TGI ([2]; read-out: pTGI (converted)): 16200 nM | GI50 [3]: 37.1 nM | CC50 [3, 31]: 2190 nM | TGI ([3]; read-out: pTGI (converted)): 245 nM | GI50 [4]: 45.7 nM | CC50 [4, 31]: 34700 nM | TGI ([4]; read-out: pTGI (converted)): 6920 nM | GI50 [5]: 155 nM | CC50 [5, 31]: 40700 nM | TGI ([5]; read-out: pTGI (converted)): 13800 nM | GI50 [6]: 31.6 nM | CC50 [6, 31]: 39800 nM | TGI ([6]; read-out: pTGI (converted)): 11700 nM | GI50 [7]: 63.1 nM | CC50 [7, 31]: 36300 nM | TGI ([7]; read-out: pTGI (converted)): 10200 nM | GI50 [8]: 100 nM | CC50 [8, 31]: 41700 nM | TGI ([8]; read-out: pTGI (converted)): 12900 nM | GI50 [9]: < 10 nM | CC50 [9, 31]: 49000 nM | TGI ([9]; read-out: pTGI (converted)): 1780 nM | GI50 [10]: 437 nM | CC50 [10, 31]: 72400 nM | TGI ([10]; read-out: pTGI (converted)): 19500 nM | GI50 [11]: 18.6 nM | CC50 [11, 31]: > 100000 nM | GI50 [12]: < 10 nM | CC50 [12, 31]: > 100000 nM | TGI ([12]; read-out: pTGI (converted)): 13.5 nM | Activity [13]: 52% | half-life [14]: 29 min | IC50 [15]: 20 nM | IC50 [16]: 2 nM | IC50 [17]: 2.7 nM | GI50 [18]: 19.5 nM | CC50 [18, 31]: > 100000 nM | TGI ([18]; read-out: pTGI (converted)): 1450 nM | GI50 [19]: 251 nM | CC50 [19, 31]: > 100000 nM | TGI ([19]; read-out: pTGI (converted)): 15500 nM | GI50 [20]: < 10 nM | CC50 [20, 31]: 63100 nM | TGI ([20]; read-out: pTGI (converted)): 2820 nM | GI50 [21]: 13.8 nM | CC50 [21, 31]: 58900 nM | GI50 [22]: 110 nM | CC50 [22, 31]: 36300 nM | TGI ([22]; read-out: pTGI (converted)): 6920 nM | GI50 [23]: 51.3 nM | CC50 [23, 31]: 30900 nM | TGI ([23]; read-out: pTGI (converted)): 2140 nM | GI50 [24]: 229 nM | CC50 [24, 31]: 6920 nM | TGI ([24]; read-out: pTGI (converted)): 1950 nM | GI50 [25]: 110 nM | CC50 [25, 31]: 25100 nM | TGI ([25]; read-out: pTGI (converted)): 2880 nM | GI50 [26]: 55 nM | CC50 [26, 31]: 2690 nM | TGI ([26]; read-out: pTGI (converted)): 363 nM | GI50 [27]: 355 nM | CC50 [27, 31]: 15100 nM | TGI ([27]; read-out: pTGI (converted)): 2510 nM | GI50 [28]: 19.9 nM | CC50 [28, 31]: 33900 nM | TGI ([28]; read-out: pTGI (converted)): 324 nM | GI50 [29]: 72.4 nM | CC50 [29, 31]: 19100 nM | TGI ([29]; read-out: pTGI (converted)): 1580 nM | GI50 [30]: 195 nM | CC50 [30, 31]: 2950 nM | TGI ([30]; read-out: pTGI (converted)): 550 nM
